Screens deposited in PubChem by The Scripps Research Institute Molecular Screening Center.
TCR-CD3 inh: blocks the human TCR-CD3 interaction; TAMRA-labeled TCR probe fluorescence, biochemical; inhibition, % at 9.4 µM; 360,000 tested, 0.37% active; in the data active = inhibition above about 19%;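 also: recombinant mutant TCR 2C K166C tagged with TAMRA read by polarization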
HTRA1 inhibitor: HTRA1 (human) protease inhibition. Q92743. recombinant HTRA1, FP-rhodamine activity-based probe, fluorescence polarization. inhibition, % at 5.96 µM. 340,000 tested, 0.5% active. AID 504803; in the data active = inhibition above about 36%
PRMT1 inh: blocks human protein arginine methyltransferase 1; Q99873; recombinant PRMT1, activity-based probe fluorescence polarization; inhibition, % at 2.79 µM; 370,000 tested, 1.3% active;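 active = inhibition above about 21% made by adding two undisclosed values, limit read from the data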
rCAG binder: molecules binding r(CAG) RNA repeats | r(CAG) RNA repeat, TO-PRO-1 dye displacement fluorescence | 370,000 tested, 1.3% active | inhibition, % at 3 µM;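 active = inhibition above the plate cutoff, the mean of all test compounds on that plate plus 3 SD, cut at about 35% in these data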;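 also: higher means more dye released from RNA so lower well fluorescence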
SIAE primary: blocks human sialic acid acetylesterase | Q9HAT2 | SIAE FP-Rh probe binding, fluorescence polarization | inhibition, % at 9.66 µM | 370,000 tested, 0.69% active;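 active = inhibition above a cutoff: mean of compounds within the control limits plus 3 SD of those, cut at about 17% in these data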
ABHD4 inh: inhibitors of mouse ABHD4; Q8VD66; purified mABHD4, FP-Rh probe fluorescence polarization; inhibition, % at 8.92 µM; 370,000 tested, 0.54% active; AID 720543;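 active = inhibition exceeding the mean over every tested compound plus 3 SD, cut at about 30% in these data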
Target sequence (Q8VD66 whole entry, looked up): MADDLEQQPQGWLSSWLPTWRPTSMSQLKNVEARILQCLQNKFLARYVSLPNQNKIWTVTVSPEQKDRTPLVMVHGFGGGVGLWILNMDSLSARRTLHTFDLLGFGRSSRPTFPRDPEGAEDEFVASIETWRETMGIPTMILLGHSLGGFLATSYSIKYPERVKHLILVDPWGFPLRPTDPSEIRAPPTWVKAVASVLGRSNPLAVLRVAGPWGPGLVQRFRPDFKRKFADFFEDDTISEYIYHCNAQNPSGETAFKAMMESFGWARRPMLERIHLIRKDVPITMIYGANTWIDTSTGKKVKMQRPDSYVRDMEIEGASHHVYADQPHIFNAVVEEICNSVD
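System: mouse ABHD4 enzyme, wild type / Medium: HEPES pH 7.0, NaCl, Pluronic buffer / Reagent: FP-Rh activity-based fluorescent probe / Control set: S159A mutant high control, sample median low control / Detection: fluorescence polarization with parallel and perpendicular emission, 525/598 nm / Schedule: 45 min + 60 min at 25 °C / Compound dosing: 8.92 µM, single dose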
rCAG binder conf: r(CAG) RNA repeat binding, confirmation | shares compounds with rCAG binder | TO-PRO-1 dye displacement fluorescence | inhibition, % at 3 µM | 4,300 tested, 70% active;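 active = inhibition above a per-plate cutoff, the mean inhibition of sample wells plus 3 SD, cut at about 35% in these data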;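 also: loss of TO-PRO-1 fluorescence as compound displaces dye from 1x1 AA loop RNA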
DNA CAG counter: DNA CAG dye complex inhibition counter-screen. shares compounds with rCAG binder. d(CAG) DNA oligo TO-PRO-1 dye displacement, fluorescence. inhibition, % at 3 µM. 4,300 tested, 94% active. AID 652068;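 active = inhibition above its plate's cutoff, the mean test-well inhibition plus 3 SD, cut at about 4.8% in these data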;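 also: hits displace the dye from DNA and so lower well fluorescence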
dCAG dye DR: disrupts DNA CAG TO-PRO-1 complex in dose response. shares compounds with rCAG binder. DNA CAG/GTC duplex TO-PRO-1 dye displacement fluorescence. IC50, µM. 250 tested, 20% active. AID 686960; in the data active = IC50 below about 10 µM
Each line names hits and unclear results; the compound was inactive in the other large screens (follow-up assays come after a bar, where shown). Hits are enriched below; roughly 3.5% of the tested compounds scored in any of these assays.

Cc1ccc(-c2csc3nc(SCC(=O)Nc4ccc(Cl)c(C(=O)O)c4)[nH]c(=O)c23)cc1	rCAG binder 80.6 | rCAG binder conf 55.1 | DNA CAG counter 20.2
CCCCNC(=O)c1cc(-c2ccccc2)sc1N	none (no result: HTRA1 inhibitor)
CCOc1ccc(-c2csc(NC(=O)CSC3=NC(=O)CN3C(C)=O)n2)c2ccccc12	none
Cc1[nH]n(-c2ccccc2)c(=O)c1C1(C(F)(F)F)C(=O)N(c2ccccc2)C2=C1C(=O)CC(C)(C)C2 (stereo not drawn)	rCAG binder 36 | rCAG binder conf inactive | DNA CAG counter 7.3
Cc1ccccc1Cn1ccc2ccc(-c3ccc4ccn(Cc5ccccc5)c4c3)cc21	none (no result: TCR-CD3 inh, HTRA1 inhibitor)
CC1=C2NC(N)=[N+](Cc3ccccc3)CC2n2c(=O)n(-c3ccccc3)c(=O)n2C1 (stereo not drawn)	none (no result: TCR-CD3 inh, HTRA1 inhibitor)
Cc1ccc(S(=O)(=O)Nc2ccc(Br)cc2/C=N/n2cnnc2)cc1	rCAG binder 45 | rCAG binder conf 39 | DNA CAG counter 13
COC(=O)c1sc(-c2ccc(Cl)cc2)cc1NC(=O)COCC(=O)O	rCAG binder 46 | rCAG binder conf 52 | DNA CAG counter 12 | dCAG dye DR inactive
C/C(=N\N=C(/N)SC1CC(=O)N(c2ccc(Br)cc2)C1=O)c1cccs1 (stereo not drawn)	rCAG binder 46.6 | rCAG binder conf 76.6 | DNA CAG counter 34.7
Cc1sc(NC(=S)NC(=O)c2ccccc2)c(C#N)c1C	none
O=C(CSc1nnc(-c2ccccn2)n1-c1ccccc1)Nc1ccc(OCc2ccccc2)cc1	none (no result: TCR-CD3 inh, HTRA1 inhibitor)
CCN1/C(=C\C=C(C(C)=O)C(C)=O)Sc2ccccc21	none
O=C(O)C/C(=C\c1ccc(N2CCOCC2)c([N+](=O)[O-])c1)c1nc2ccccc2s1	rCAG binder 45 | rCAG binder conf 41 | DNA CAG counter 16
COc1ccc2c(c1)c(=O)oc1cc(OC(C(=O)O)c3ccccc3)ccc12 (stereo not drawn)	rCAG binder 52.3 | rCAG binder conf 40.7 | DNA CAG counter 10.1
COc1cc(/C=N/NC(=O)c2ccncc2)ccc1OCCN1CCCCC1	none
O=C(O)CSc1nc(SCc2ccccc2Cl)nc2c1CCCC2	rCAG binder 41.5 | rCAG binder conf 35.7 | DNA CAG counter 11.2 | dCAG dye DR inactive
N#C/C(=C\c1ccc(O)c(O)c1)C(=O)N1CCCC1	none
O=C(COc1ccccc1C(=O)O)Nc1nc2ccc([N+](=O)[O-])cc2s1	rCAG binder 40 | rCAG binder conf 37 | DNA CAG counter 12
O=C1NC(C(=O)O)=CC(c2ccc([N+](=O)[O-])cc2)N1 (stereo not drawn)	none
O=C(COCc1ccccc1)N1CC[C@H]2[C@H](CCCN2Cc2cc(F)cc(F)c2)C1	none (no result: TCR-CD3 inh, HTRA1 inhibitor)
Fc1ccccc1-c1n[nH]c(=S)n1N=Cc1ccc(OCc2ccccc2)cc1	rCAG binder 70.3 (no result: TCR-CD3 inh, HTRA1 inhibitor) | rCAG binder conf 58.0 | DNA CAG counter 19.5
O=C1N/C(=N/O)S/C1=C/c1cccc([N+](=O)[O-])c1	none
CC(=O)c1cc(-c2ccc(S(C)(=O)=O)cc2)c(=O)n2c1CCC2	none (no result: TCR-CD3 inh, HTRA1 inhibitor)
Cc1cc(C(C)(C)C)cc(C)c1S(=O)(=O)N1CCN(C(=O)c2cc([N+](=O)[O-])c[nH]c2=O)CC1	rCAG binder 35.3 | rCAG binder conf 54.0 | DNA CAG counter 18.5
COc1cc2c(cc1NC(=O)CSc1nnc(COc3ccccc3)n1Cc1ccco1)oc1ccccc12	none (no result: TCR-CD3 inh, HTRA1 inhibitor)
Cc1ccc(-c2ccc(/C=N/NC(=S)Nc3ccccc3)o2)cc1[N+](=O)[O-]	rCAG binder 42.5 | rCAG binder conf inactive | DNA CAG counter 15.9
